Data published in ChEMBL document CHEMBL1159035, “Click synthesis of estradiol-cyclodextrin conjugates as cell compartment selective estrogens” (Bioorg Med Chem, 2010).

Tests used:
Estrogen receptor [1] = molecular target: T1, Estrogen receptor (Homo sapiens, UniProt P03372); assay: Estrogenic activity at ERalpha in human Ishikawa cells assessed as stimulation of alkaline phosphatase activity after 4 days by microplate scanning spectrophotometry; assay type: cell-based
T1 sequence (P03372 whole entry): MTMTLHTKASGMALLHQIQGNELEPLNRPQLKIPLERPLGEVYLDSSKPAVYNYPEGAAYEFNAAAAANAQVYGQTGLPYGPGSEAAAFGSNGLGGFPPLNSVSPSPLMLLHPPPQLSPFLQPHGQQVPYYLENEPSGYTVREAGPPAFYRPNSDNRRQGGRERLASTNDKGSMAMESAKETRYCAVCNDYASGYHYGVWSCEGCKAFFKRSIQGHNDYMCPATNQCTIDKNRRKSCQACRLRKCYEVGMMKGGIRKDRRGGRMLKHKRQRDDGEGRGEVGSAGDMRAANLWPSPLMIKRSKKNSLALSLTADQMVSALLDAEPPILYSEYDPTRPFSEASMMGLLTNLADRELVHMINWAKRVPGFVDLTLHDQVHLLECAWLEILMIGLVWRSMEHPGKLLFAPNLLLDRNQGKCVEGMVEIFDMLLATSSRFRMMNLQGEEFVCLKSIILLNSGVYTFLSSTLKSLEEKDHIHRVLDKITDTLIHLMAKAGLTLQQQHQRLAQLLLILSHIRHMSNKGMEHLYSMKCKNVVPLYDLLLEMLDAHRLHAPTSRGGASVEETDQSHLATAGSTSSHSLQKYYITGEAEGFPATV

Estrogen receptor [2] = molecular target: T1, Estrogen receptor; assay: Antiestrogenic activity at ERalpha in human Ishikawa cells assessed as alkaline phosphatase activity after 4 days by microplate scanning spectrophotometry; assay type: cell-based
MCF7 [3] = assay: Drug uptake in human MCF7 cells assessed as drug localization to cytoplasm at 100 nM after 24 hrs by confocal fluorescent microscopy; assay type: ADME, cell-based; settings: mcf7, 24 h, 0.1 µM
Method in brief: (§1)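 MCF-7 cells were grown 48 h at 37 °C, 5% CO2 in phenol-free medium with 10% stripped FBS, then exposed to rhodamine conjugates (100 nM) for 24 h. Rinsed twice with PBS, nuclei stained with Hoechst (0.2 µg/mL). Laser-scanning confocal imaging with rhodamine Ex/Em 544/576 nm, nuclear marker 345/420 nm, plus DIC and overlay. Several images of different cells and planes.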

Estrogen receptor [4] = molecular target: T1, Estrogen receptor; assay: Activation of ERalpha-mediated ERE activity in human T47D/PKC cells coexpressing PKCalpha after 18 hrs by luciferase reporter gene assay; assay type: cell-based
MCF7 [5] = assay: Drug uptake in human MCF7 cells assessed as drug localization to nucleus at 100 nM after 24 hrs by confocal fluorescent microscopy; assay type: ADME, cell-based; settings: mcf7, 24 h, 0.1 µM; method in brief: as §1
Estrogen receptor [6] = molecular target: T1, Estrogen receptor; assay: Activation of ERalpha-mediated ERE activity in human T47D/neo cells after 18 hrs by luciferase reporter gene assay; assay type: cell-based

**Q.** What does the source list for `C[C@]12CC[C@@H]3c4ccc(O)cc4CC[C@H]3[C@@H]1CC[C@@]2(O)C#Cc1ccc(CNC[C@H]2O[C@@H]3O[C@H]4[C@H](O)[C@@H](O)[C@@H](O[C@H]5[C@H](O)[C@@H](O)[C@@H](O[C@H]6[C@H](O)[C@@H](O)[C@@H](O[C@H]7[C@H](O)[C@@H](O)[C@@H](O[C@H]8[C@H](O)[C@@H](O)[C@@H](O[C@H]9[C@H](O)[C@@H](O)[C@@H](O[C@H]2[C@H](O)[C@H]3O)O[C@@H]9CO)O[C@@H]8CO)O[C@@H]7CO)O[C@@H]6CO)O[C@@H]5CO)O[C@@H]4CO)cc1`?
**A.** EC50 (Estrogen receptor [1]; read-out: EC50): 4000 nM; IC50 (Estrogen receptor [2]): Not Active

**Q.** With `NC[C@H]1O[C@@H]2O[C@H]3[C@H](O)[C@@H](O)[C@@H](O[C@H]4[C@H](O)[C@@H](O)[C@@H](O[C@H]5[C@H](O)[C@@H](O)[C@@H](O[C@H]6[C@H](O)[C@@H](O)[C@@H](O[C@H]7[C@H](O)[C@@H](O)[C@@H](O[C@H]8[C@H](O)[C@@H](O)[C@@H](O[C@H]1[C@H](O)[C@H]2O)O[C@@H]8CN)O[C@@H]7CN)O[C@@H]6CN)O[C@@H]5CN)O[C@@H]4CN)O[C@@H]3CN` as the molecule, how does the EC50 (Estrogen receptor [1]; ishikawa) read?
**A.** Not Active

**Q.** What about the IC50 (Estrogen receptor [2]) of the same molecule?
**A.** Not Active

**Q.** Which EC50 (Estrogen receptor [1]; ishikawa) does the source give for `[N-]=[N+]=NC[C@H]1O[C@@H]2O[C@H]3[C@H](O)[C@@H](O)[C@@H](O[C@H]4[C@H](O)[C@@H](O)[C@@H](O[C@H]5[C@H](O)[C@@H](O)[C@@H](O[C@H]6[C@H](O)[C@@H](O)[C@@H](O[C@H]7[C@H](O)[C@@H](O)[C@@H](O[C@H]8[C@H](O)[C@@H](O)[C@@H](O[C@H]1[C@H](O)[C@H]2O)O[C@@H]8CN=[N+]=[N-])O[C@@H]7CN=[N+]=[N-])O[C@@H]6CN=[N+]=[N-])O[C@@H]5C/N=[NH+]\[NH-])O[C@@H]4CN=[N+]=[N-])O[C@@H]3CN=[N+]=[N-]` here?
**A.** Not Active

**Q.** What about the IC50 (Estrogen receptor [2]) of the same molecule?
**A.** Not Active

**Q.** With `Cn1cc([C@]2(O)CC[C@H]3[C@@H]4CCc5cc(O)ccc5[C@H]4CC[C@@]32C)nn1` as the molecule, how does the IC50 (Estrogen receptor [2]) read?
**A.** Not Active

**Q.** With `C[C@]12CC[C@@H]3c4ccc(O)cc4CC[C@H]3[C@@H]1CC[C@@]2(O)C#Cc1ccc(CO)cc1` as the molecule, how does the EC50 (Estrogen receptor [1]; read-out: EC50) read?
**A.** 27 nM

**Q.** What about the IC50 (Estrogen receptor [2]) of the same molecule?
**A.** Not Active

**Q.** For `C[C@]12CC[C@@H]3c4ccc(O)cc4CC[C@H]3[C@@H]1CC[C@@]2(O)C#Cc1ccc(N)cc1`, which EC50 (Estrogen receptor [1]; read-out: EC50) is on record?
**A.** 10 nM

**Q.** What about the IC50 (Estrogen receptor [2]) of the same molecule?
**A.** Not Active

**Q.** With `C[C@]12CC[C@@H]3c4ccc(O)cc4CC[C@H]3[C@@H]1CC[C@@]2(O)C#Cc1ccc(CNC[C@H]2O[C@@H]3O[C@H]4[C@H](O)[C@@H](O)[C@@H](O[C@H]5[C@H](O)[C@@H](O)[C@@H](O[C@H]6[C@H](O)[C@@H](O)[C@@H](O[C@H]7[C@H](O)[C@@H](O)[C@@H](O[C@H]8[C@H](O)[C@@H](O)[C@@H](O[C@H]9[C@H](O)[C@@H](O)[C@@H](O[C@H]2[C@H](O)[C@H]3O)O[C@@H]9CNCc2ccc(C#C[C@]3(O)CC[C@H]9[C@@H]%10CCc%11cc(O)ccc%11[C@H]%10CC[C@@]93C)cc2)O[C@@H]8CNCc2ccc(C#C[C@]3(O)CC[C@H]8[C@@H]9CCc%10cc(O)ccc%10[C@H]9CC[C@@]83C)cc2)O[C@@H]7CNCc2ccc(C#C[C@]3(O)CC[C@H]7[C@@H]8CCc9cc(O)ccc9[C@H]8CC[C@@]73C)cc2)O[C@@H]6CNCc2ccc(C#C[C@]3(O)CC[C@H]6[C@@H]7CCc8cc(O)ccc8[C@H]7CC[C@@]63C)cc2)O[C@@H]5CNCc2ccc(C#C[C@]3(O)CC[C@H]5[C@@H]6CCc7cc(O)ccc7[C@H]6CC[C@@]53C)cc2)O[C@@H]4CNCc2ccc(C#C[C@]3(O)CC[C@H]4[C@@H]5CCc6cc(O)ccc6[C@H]5CC[C@@]43C)cc2)cc1` as the molecule, how does the EC50 (Estrogen receptor [1]; read-out: EC50) read?
**A.** 300 nM

**Q.** And the IC50 (Estrogen receptor [2])?
**A.** Not Active

**Q.** How did the EC50 (Estrogen receptor [1]; read-out: EC50) turn out when `C[C@]12CC[C@@H]3c4ccc(O)cc4CC[C@H]3[C@@H]1CC[C@@]2(O)c1cn(C[C@H]2O[C@@H]3O[C@H]4[C@H](O)[C@@H](O)[C@@H](O[C@H]5[C@H](O)[C@@H](O)[C@@H](O[C@H]6[C@H](O)[C@@H](O)[C@@H](O[C@H]7[C@H](O)[C@@H](O)[C@@H](O[C@H]8[C@H](O)[C@@H](O)[C@@H](O[C@H]9[C@H](O)[C@@H](O)[C@@H](O[C@H]2[C@H](O)[C@H]3O)O[C@@H]9CO)O[C@@H]8CO)O[C@@H]7CO)O[C@@H]6CO)O[C@@H]5CO)O[C@@H]4CO)nn1` was run?
**A.** 4000 nM

**Q.** And the IC50 (Estrogen receptor [2])?
**A.** Not Active

**Q.** Which results are given for `C[C@]12CC[C@@H]3c4ccc(O)cc4CC[C@H]3[C@@H]1CC[C@@]2(O)c1cn(CC[C@H]2O[C@@H]3O[C@H]4[C@H](O)[C@@H](O)[C@@H](O[C@H]5[C@H](O)[C@@H](O)[C@@H](O[C@H]6[C@H](O)[C@@H](O)[C@@H](O[C@H]7[C@H](O)[C@@H](O)[C@@H](O[C@H]8[C@H](O)[C@@H](O)[C@@H](O[C@H]9[C@H](O)[C@@H](O)[C@@H](O[C@H]2[C@H](O)[C@H]3O)O[C@@H]9Cn2cc([C@]3(O)CC[C@H]9[C@@H]%10CCc%11cc(O)ccc%11[C@H]%10CC[C@@]93C)nn2)O[C@@H]8Cn2cc([C@]3(O)CC[C@H]8[C@@H]9CCc%10cc(O)ccc%10[C@H]9CC[C@@]83C)nn2)O[C@@H]7Cn2cc([C@]3(O)CC[C@H]7[C@@H]8CCc9cc(O)ccc9[C@H]8CC[C@@]73C)nn2)O[C@@H]6Cn2cc([C@]3(O)CC[C@H]6[C@@H]7CCc8cc(O)ccc8[C@H]7CC[C@@]63C)nn2)O[C@@H]5Cn2cc([C@]3(O)CC[C@H]5[C@@H]6CCc7cc(O)ccc7[C@H]6CC[C@@]53C)nn2)O[C@@H]4Cn2cc([C@]3(O)CC[C@H]4[C@@H]5CCc6cc(O)ccc6[C@H]5CC[C@@]43C)nn2)nn1`?
**A.** Drug uptake (MCF7 [3]): Active; EC50 (Estrogen receptor [1]; read-out: EC50): 200 nM; IC50 (Estrogen receptor [2]): Not Active; EC50 (Estrogen receptor [4]): 2 nM; Drug uptake (MCF7 [5]): Not Active; EC50 (Estrogen receptor [6]): > 100 nM

**Q.** Which EC50 (Estrogen receptor [1]; read-out: EC50) does the source give for `CC#C[C@]1(O)CC[C@H]2[C@@H]3CCc4cc(O)ccc4[C@H]3CC[C@@]21C` [ESTROGEN] here?
**A.** 0.028 nM
